Format in all cases: tissue-based
Data set [1] has as its target T1, Amine oxidase [flavin-containing] B (Rattus norvegicus, UniProt P19643).
T1 sequence (P19643 whole entry): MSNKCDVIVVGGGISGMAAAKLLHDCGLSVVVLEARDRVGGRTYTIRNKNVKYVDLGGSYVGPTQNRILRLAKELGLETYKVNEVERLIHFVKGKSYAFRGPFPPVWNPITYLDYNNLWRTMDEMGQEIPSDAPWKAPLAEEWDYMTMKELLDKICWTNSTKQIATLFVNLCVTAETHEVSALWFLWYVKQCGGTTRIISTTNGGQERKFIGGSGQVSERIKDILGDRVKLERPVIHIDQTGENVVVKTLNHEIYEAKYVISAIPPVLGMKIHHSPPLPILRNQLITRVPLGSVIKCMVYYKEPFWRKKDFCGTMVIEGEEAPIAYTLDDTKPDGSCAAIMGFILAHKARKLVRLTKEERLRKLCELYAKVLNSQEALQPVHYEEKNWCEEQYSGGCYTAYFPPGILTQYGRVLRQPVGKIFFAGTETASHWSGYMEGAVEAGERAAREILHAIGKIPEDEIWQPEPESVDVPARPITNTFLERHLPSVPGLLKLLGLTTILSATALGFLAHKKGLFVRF
Kind of data set: Inhibition of Sprague-Dawley rat MAO-B in brain mitochondrial homogenate assessed as 4-hydroxyquinoline by spectrophotometric method.

Data set [2] has as its target T2, Amine oxidase [flavin-containing] A (Rattus norvegicus, UniProt P21396).
T2 sequence (P21396 whole entry): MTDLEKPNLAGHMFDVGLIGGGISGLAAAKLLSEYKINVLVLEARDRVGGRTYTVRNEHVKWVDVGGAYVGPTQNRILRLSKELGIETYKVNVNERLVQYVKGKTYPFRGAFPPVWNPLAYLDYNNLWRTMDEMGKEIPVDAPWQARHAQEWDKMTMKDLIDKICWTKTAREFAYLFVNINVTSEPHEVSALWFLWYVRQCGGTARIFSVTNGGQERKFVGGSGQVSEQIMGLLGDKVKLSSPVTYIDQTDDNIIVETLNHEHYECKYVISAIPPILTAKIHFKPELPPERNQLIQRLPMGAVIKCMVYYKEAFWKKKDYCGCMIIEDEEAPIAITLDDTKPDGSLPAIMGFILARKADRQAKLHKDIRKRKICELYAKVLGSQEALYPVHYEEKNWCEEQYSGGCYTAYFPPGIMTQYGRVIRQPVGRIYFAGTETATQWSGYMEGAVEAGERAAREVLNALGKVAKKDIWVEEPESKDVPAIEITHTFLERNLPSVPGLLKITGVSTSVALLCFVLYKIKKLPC
Kind of data set: Inhibition of Sprague-Dawley rat MAO-A in brain mitochondrial homogenate assessed as 4-hydroxyquinoline by spectrophotometric method. The gist of the method: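 The MAO-A source was a crude male Sprague-Dawley rat brain mitochondrial fraction (1 mg/mL), pretreated with (-)-L-deprenyl 250 nM. Compound in DMSO (final 5% v/v) was preincubated for 5 min, then kynuramine was added at 90 μM (KM). 4-Hydroxyquinoline formation was monitored at 314 nm for 5 min.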

The target in data set [3] is T3, MAO-A (amine oxidase [flavin-containing] A) (Rattus norvegicus, UniProt P21396).
T3 sequence (P21396 whole entry): T2 sequence (P21396 whole entry)
Briefly: Inhibition of Sprague-Dawley rat MAO-A in brain mitochondrial homogenate assessed as 4-hydroxyquinoline at 10 uM by spectrophotometric method. The procedure, abridged:
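Crude mitochondrial fraction from male Sprague-Dawley rat brain (200-250 g) was used at 1 mg/mL and pretreated with (-)-L-deprenyl 250 nM to isolate MAO-A. Compound was given at 10 μM in DMSO (final 5% v/v) with a 5 min preincubation. Kynuramine was added at 90 μM (KM), and 4-hydroxyquinoline formation was read at 314 nm for 5 min. Values are means of 2-3 independent experiments.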

The structures appear in SMILES notation.

A word on the IC50: it is the concentration at which inhibition is half-maximal. As to `CCNC(=O)Nc1cc(=O)oc2cc(OCc3cccc(Cl)c3)ccc12`, the IC50 in data set [1] is 31600 nM. Regarding `O=C(O)COc1cc(=O)oc2cc(OCc3cccc(Cl)c3)ccc12`, the IC50 in data set [1] was 31600 nM.

Turning to `O=C(O)c1cc(=O)oc2cc(OCc3cccc(Cl)c3)ccc12`, the IC50 in data set [1] was 100000 nM. On to `O=c1cc(CCO)c2ccc(OCc3cccc(Cl)c3)cc2o1`, for which the half-maximal inhibitory concentration (IC50) in data set [1] was 7.41 nM; in data set [2] it was 4680 nM. The inhibition is the drop in the measured response relative to a control, in per cent. On to `O=c1cc(CCCl)c2ccc(OCc3cccc(Cl)c3)cc2o1`, for which, in data set [3], the inhibition at 10 µM was found to be 3%. Further, in data set [1], the IC50 was 12.9 nM.

Turning to `O=c1cc(CCBr)c2ccc(OCc3cccc(Cl)c3)cc2o1`, the inhibition at 10 µM in data set [3] amounted to 22%. In addition, the IC50 in data set [1] was 32.4 nM.

Take `O=c1cc(CCN2CCCCC2)c2ccc(OCc3cccc(Cl)c3)cc2o1`: in data set [3], the inhibition at 10 µM came out at 1%. Besides, the IC50 in data set [1] is 3800 nM. Consider `O=C(O)CCc1cc(=O)oc2cc(OCc3cccc(Cl)c3)ccc12`, for which, in data set [3], the inhibition at 10 µM is 13%. Besides, the IC50 in data set [1] is 1200 nM.

Regarding `NC(=O)CCc1cc(=O)oc2cc(OCc3cccc(Cl)c3)ccc12`, the half-inhibitory concentration (IC50) in data set [1] is 15.1 nM; in data set [2], 4270 nM. For `N#CCCc1cc(=O)oc2cc(OCc3cccc(Cl)c3)ccc12`, the inhibition at 10 µM in data set [3] was 22%. Also, in data set [1], the concentration for half-maximal inhibition (IC50) was 28.8 nM. With `NC(=O)CNc1cc(=O)oc2cc(OCc3cccc(Cl)c3)ccc12`, the IC50 in data set [1] is 49 nM; in data set [2], 95.5 nM. Regarding `O=C(CCl)Nc1cc(=O)oc2cc(OCc3cccc(Cl)c3)ccc12`, the results for the half-maximal inhibitory concentration (IC50) in data set [1] and in data set [2] were 398 nM and 5750 nM, respectively.

These data come from ChEMBL document CHEMBL3352257, “In silico design of novel 2H-chromen-2-one derivatives as potent and selective MAO-B inhibitors” (Eur J Med Chem, 2015).
